Legend:
SNB-75 = assay: Cytotoxicity against human SNB75 cells assessed as cell growth at 0.05 uM by SRB assay; type: functional; settings: read-out: Activity
[1] = Cytotoxicity against human NCI-ADR-RES cells assessed as cell growth at 0.05 uM by SRB assay; type: functional; settings: read-out: Activity
COLO 205 [2] = assay: Cytotoxicity against human COLO205 cells assessed as cell growth at 5 uM by SRB assay; type: functional; settings: read-out: Activity
U-251 = assay: Cytotoxicity against human U251 cells assessed as cell growth at 50 uM by SRB assay; type: functional; settings: read-out: Activity
OVCAR-4 = assay: Cytotoxicity against human OVCAR4 cells assessed as cell growth at 0.005 uM by SRB assay; type: functional; settings: read-out: Activity
LOX IMVI = assay: Cytotoxicity against human LOXIMVI cells assessed as cell growth at 0.5 uM by SRB assay; type: functional; settings: read-out: Activity
COLO 205 [3] = assay: Cytotoxicity against human COLO205 cells assessed as cell growth at 0.05 uM by SRB assay; type: functional; settings: read-out: Activity
SK-MEL-5 = assay: Cytotoxicity against human SK-MEL-5 cells assessed as cell growth at 0.5 uM by SRB assay; type: functional; settings: read-out: Activity
UO-31 = assay: Cytotoxicity against human UO31 cells assessed as cell growth at 50 uM by SRB assay; type: functional; settings: read-out: Activity
SR [4] = assay: Cytotoxicity against human SR cells assessed as cell growth at 5 uM by SRB assay; type: functional; settings: read-out: Activity
SF-268 [5] = assay: Cytotoxicity against human SF268 cells assessed as cell growth at 0.05 uM by SRB assay; type: functional; settings: read-out: Activity
A549 = assay: Cytotoxicity against human A549/ATCC cells assessed as cell growth at 50 uM by SRB assay; type: functional; settings: read-out: Activity
SF-268 [6] = assay: Cytotoxicity against human SF268 cells assessed as cell growth at 0.005 uM by SRB assay; type: functional; settings: read-out: Activity
DU-145 [7] = assay: Cytotoxicity against human DU145 cells assessed as cell growth at 0.5 uM by SRB assay; type: functional; settings: read-out: Activity
Summary of the method: (§1)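 Measured in the NCI-60 human tumour cell line panel using five-dose testing. Growth was recorded at each dose for each cell line, and a GI50 was derived for each line.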

[8] = Cytotoxicity against human NCI-ADR-RES cells assessed as cell growth at 5 uM by SRB assay; type: functional; settings: read-out: Activity
SF-268 [9] = assay: Cytotoxicity against human SF268 cells assessed as cell growth at 0.5 uM by SRB assay; type: functional; settings: read-out: Activity
DU-145 [10] = assay: Cytotoxicity against human DU145 cells assessed as cell growth at 5 uM by SRB assay; type: functional; settings: read-out: Activity; summary of the method: as §1
OVCAR-5 [11] = assay: Cytotoxicity against human OVCAR5 cells assessed as cell growth at 50 uM by SRB assay; type: functional; settings: read-out: Activity
SR [12] = assay: Cytotoxicity against human SR cells by SRB assay; type: functional
Summary of the method: (§2)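 NCI-60 panel screen; 5-dose testing giving GI50 per cell line, plus a single 10 µM one-dose test. Method details not given beyond the NCI screen.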

NCI-H460 = assay: Cytotoxicity against human NCI-H460 cells assessed as cell growth at 0.5 uM by SRB assay; type: functional; settings: read-out: Activity
786-0 = assay: Cytotoxicity against human 786-0 cells by SRB assay; type: functional
CCRF-CEM = assay: Cytotoxicity against human CCRF-CEM cells by SRB assay; type: functional
SF-295 = assay: Cytotoxicity against human SF295 cells assessed as cell growth at 50 uM by SRB assay; type: functional; settings: read-out: Activity
RPMI-8226 = assay: Cytotoxicity against human RPMI8226 cells by SRB assay; type: functional; summary of the method: as §2
SN12C = assay: Cytotoxicity against human SN12C cells assessed as cell growth at 0.05 uM by SRB assay; type: functional; settings: read-out: Activity
IGROV-1 [13] = assay: Cytotoxicity against human IGROV1 cells assessed as cell growth at 50 uM by SRB assay; type: functional; settings: read-out: Activity
IGROV-1 [14] = assay: Cytotoxicity against human IGROV1 cells assessed as cell growth at 5 uM by SRB assay; type: functional; settings: read-out: Activity
SW-620 = assay: Cytotoxicity against human SW620 cells assessed as cell growth at 0.05 uM by SRB assay; type: functional; settings: read-out: Activity
RXF 393 = assay: Cytotoxicity against human RXF393 cells by SRB assay; type: functional; summary of the method: as §2
OVCAR-3 [15] = assay: Cytotoxicity against human OVCAR3 cells assessed as cell growth at 5 uM by SRB assay; type: functional; settings: read-out: Activity
SNB-19 [16] = assay: Cytotoxicity against human SNB19 cells assessed as cell growth at 5 uM by SRB assay; type: functional; settings: read-out: Activity
OVCAR-3 [17] = assay: Cytotoxicity against human OVCAR3 cells assessed as cell growth at 0.005 uM by SRB assay; type: functional; settings: read-out: Activity
NCI-H322M = assay: Cytotoxicity against human NCI-H322M cells by SRB assay; type: functional; summary of the method: as §2
CAKI-1 = assay: Cytotoxicity against human Caki1 cells assessed as cell growth at 0.005 uM by SRB assay; type: functional; settings: read-out: Activity
OVCAR-5 [18] = assay: Cytotoxicity against human OVCAR5 cells assessed as cell growth at 0.05 uM by SRB assay; type: functional; settings: read-out: Activity
T47D = assay: Cytotoxicity against human T47D cells assessed as cell growth at 0.005 uM by SRB assay; type: functional; settings: read-out: Activity
[19] = Cytotoxicity against etoposide-resistant human K/VP.5 cells assessed as cell growth inhibition after 72 hrs by MTS assay; type: functional, cell-based; settings: K/VP.5, 72 h
Summary of the method: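 K/VP.5 cells are a K562-derived subline, 26-fold etoposide-resistant, with decreased topoisomerase IIα mRNA and protein. Cells were grown in suspension in αMEM with 10% fetal calf serum. Drugs were given from DMSO stocks, with final DMSO typically 0.4% or less. Read-out was MTS absorbance after 72 h. Typically nine concentrations were run in duplicate on two days. IC50 came from a four-parameter logistic fit.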

NCI-H522 = assay: Cytotoxicity against human NCI-H522 cells assessed as cell growth at 0.005 uM by SRB assay; type: functional; settings: read-out: Activity
IGROV-1 [20] = assay: Cytotoxicity against human IGROV1 cells assessed as cell growth at 0.005 uM by SRB assay; type: functional; settings: read-out: Activity; summary of the method: as §1
ACHN = assay: Cytotoxicity against human ACHN cells assessed as cell growth at 0.5 uM by SRB assay; type: functional; settings: read-out: Activity
SNB-19 [21] = assay: Cytotoxicity against human SNB19 cells assessed as cell growth at 0.005 uM by SRB assay; type: functional; settings: read-out: Activity
[22] = read-out: LC50 (the source's name)
[23] = read-out: pLC50 (the source's name) (converted)

COc1cc([C@@H]2c3cc4c(cc3[C@@H](NC(=O)CN3CCN(CCCCCCN5CCN(CC(=O)N[C@@H]6c7cc8c(cc7[C@@H](c7cc(OC)c(O)c(OC)c7)[C@H]7C(=O)OC[C@@H]76)OCO8)CC5)CC3)[C@H]3COC(=O)[C@H]23)OCO4)cc(OC)c1O
growth at 0.05 µM (SNB-75): 77%
growth at 0.05 µM [1]: 103%
growth at 5 µM (COLO 205 [2]): 54%
growth at 50 µM (U-251): -10%
growth at 0.005 µM (OVCAR-4): 85%
growth at 0.5 µM (LOX IMVI): 61%
growth at 0.05 µM (COLO 205 [3]): 99%
growth at 0.5 µM (SK-MEL-5): 85%
growth at 50 µM (UO-31): 64%
growth at 5 µM (SR [4]): 6%
growth at 0.05 µM (SF-268 [5]): 100%
growth at 50 µM (A549): -37%
growth at 0.005 µM (SF-268 [6]): 97%
growth at 0.5 µM (DU-145 [7]): 89%
growth at 5 µM [8]: 107%
growth at 0.5 µM (SF-268 [9]): 74%
growth at 5 µM (DU-145 [10]): 14%
growth at 50 µM (OVCAR-5 [11]): 10%
GI50 (SR [12]; read-out: GI50): 0.106 µM
CC50 (SR [12]; [22]): > 50 µM
TGI (SR [12]; read-out: TGI): > 50 µM
GI50 (SR [12]; read-out: pGI50 (converted)): 0.105 µM
CC50 (SR [12]; [23]): > 50.1 µM
TGI (SR [12]; read-out: pTGI (converted)): > 50.1 µM
growth at 0.5 µM (NCI-H460): 35%
GI50 (786-0; read-out: GI50): 2.86 µM
CC50 (786-0; [22]): > 50 µM
TGI (786-0; read-out: TGI): 31.7 µM
GI50 (786-0; read-out: pGI50 (converted)): 2.88 µM
CC50 (786-0; [23]): > 50.1 µM
TGI (786-0; read-out: pTGI (converted)): 31.6 µM
GI50 (CCRF-CEM; read-out: GI50): 0.253 µM
CC50 (CCRF-CEM; [22]): > 50 µM
TGI (CCRF-CEM; read-out: TGI): > 50 µM
GI50 (CCRF-CEM; read-out: pGI50 (converted)): 0.251 µM
CC50 (CCRF-CEM; [23]): > 50.1 µM
TGI (CCRF-CEM; read-out: pTGI): > 50.1 µM
growth at 50 µM (SF-295): 1%
GI50 (RPMI-8226; read-out: GI50): 0.89 µM
CC50 (RPMI-8226; [22]): > 50 µM
TGI (RPMI-8226; read-out: TGI): 4.9 µM
GI50 (RPMI-8226; read-out: pGI50 (converted)): 0.891 µM
CC50 (RPMI-8226; [23]): > 50.1 µM
TGI (RPMI-8226; read-out: pTGI (converted)): 4.9 µM
growth at 0.05 µM (SN12C): 97%
growth at 50 µM (IGROV-1 [13]): 47%
growth at 5 µM (IGROV-1 [14]): 74%
growth at 0.05 µM (SW-620): 91%
GI50 (RXF 393; read-out: GI50): 9.33 µM
CC50 (RXF 393; [22]): > 50 µM
TGI (RXF 393; read-out: TGI): > 50 µM
GI50 (RXF 393; read-out: pGI50 (converted)): 9.33 µM
CC50 (RXF 393; [23]): > 50.1 µM
TGI (RXF 393; read-out: pTGI (converted)): > 50.1 µM
growth at 5 µM (OVCAR-3 [15]): 63%
growth at 5 µM (SNB-19 [16]): 15%
growth at 0.005 µM (OVCAR-3 [17]): 110%
GI50 (NCI-H322M; read-out: GI50): 30.7 µM
CC50 (NCI-H322M; [22]): > 50 µM
TGI (NCI-H322M; read-out: TGI): > 50 µM
GI50 (NCI-H322M; read-out: pGI50 (converted)): 30.9 µM
CC50 (NCI-H322M; [23]): > 50.1 µM
TGI (NCI-H322M; read-out: pTGI (converted)): > 50.1 µM
growth at 0.005 µM (CAKI-1): 89%
growth at 0.05 µM (OVCAR-5 [18]): 89%
growth at 0.005 µM (T47D): 97%
IC50 [19]: 0.88 µM
growth at 0.005 µM (NCI-H522): 99%
growth at 0.005 µM (IGROV-1 [20]): 111%
growth at 0.5 µM (ACHN): 95%
growth at 0.005 µM (SNB-19 [21]): 97%

Source: ChEMBL document CHEMBL3588757, “Structure-based design, synthesis and biological testing of piperazine-linked bis-epipodophyllotoxin etoposide analogs” (Bioorg Med Chem, 2015)
